Published values of several laboratories.
Target: Protein kinase C theta type (PRKCQ, Homo sapiens, UniProt Q04759)

Compound	assay	conditions	quantity	value
C#Cc1n[nH]c2c(-c3cn(C(C)c4ccccn4)c(=O)[nH]c3=O)cc(F)cc12 (stereo not shown)	enzyme activity, inhibitor	1 µM	inhibition	1.2%
Nc1ncc(-c2nc(N3CCOCC3)nc(N3CCOCC3)n2)c(C(F)F)n1	cell-free assay, competition with immobilised ligand	10 µM	remaining binding	37%
CC(C)(C)c1cc(C=C(C#N)C#N)cc(Br)c1O	enzyme activity, inhibitor	0.5 µM	remaining activity	98%
Cn1cncc1[C@@](O)(COc1ccc(C#N)cc1-c1ccc(OC(F)(F)F)cc1)c1ccc(C#N)cc1	cell-free assay, competition with immobilised ligand	1 µM	remaining binding	100%
Cc1nn(C)cc1-c1nc2c(N3CCN(Cc4ccc(Cl)cc4)CC3)c(Cl)cnc2[nH]1	binding, competition with immobilised ligand	1 µM	remaining binding	100%
Cn1cc(-c2cccc(N3CCc4c(sc5c4CC(C)(C)C5)C3=O)c2CO)cc(Nc2ccncn2)c1=O	enzyme activity, inhibitor	1 µM	inhibition	-5%
N#CC1(c2ccccn2)CCN(Cc2cc(C(=O)O)c(=O)n3ccccc23)CC1	cell-free assay, competition with immobilised ligand	1 µM	remaining binding	96%
O=c1[nH]c2ccccc2n1C1CCN(Cc2ccc(-c3[nH]c4cc5ncnc5cc4nc3-c3ccccc3)cc2)CC1	cell-free assay	0.5 µM	remaining signal	96.4%
Cn1cc(-c2cc(F)cc(N3CCn4c(cc5c4CCCC5)C3=O)c2CO)cc(Nc2ccc(N3CCN(C4COC4)CC3)cn2)c1=O	enzyme activity, inhibitor	0.1 µM	inhibition	0%
COc1ncccc1-c1cnn2ccc(N3CCN(C(=O)OC(C)C)CC3)nc12	binding, competition with immobilised ligand	1 µM	remaining binding	100%
